# Measurements as given in paper PMC4527528 (Chemistry & biology, 2015).
# Tests used:
# ABHD3 = target: T1, ABHD3 (Homo sapiens, UniProt Q8WU67); test: ABPP-SILAC, in situ treatment of PC3 cells; format: cell-based; conditions: 4 h, FP-biotin probe
# T1 sequence (Q8WU67 1-409): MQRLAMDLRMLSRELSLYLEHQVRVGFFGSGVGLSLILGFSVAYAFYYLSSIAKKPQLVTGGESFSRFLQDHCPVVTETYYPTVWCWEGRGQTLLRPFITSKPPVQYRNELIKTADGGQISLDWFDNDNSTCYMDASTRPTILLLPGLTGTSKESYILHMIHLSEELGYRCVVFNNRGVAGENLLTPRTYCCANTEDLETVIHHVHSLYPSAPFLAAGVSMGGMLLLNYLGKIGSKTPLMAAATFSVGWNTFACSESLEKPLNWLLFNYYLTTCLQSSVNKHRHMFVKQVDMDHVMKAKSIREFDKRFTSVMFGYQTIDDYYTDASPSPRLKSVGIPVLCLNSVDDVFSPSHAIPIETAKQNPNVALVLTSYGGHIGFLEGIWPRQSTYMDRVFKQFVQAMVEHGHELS
# Outline: (§1)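 Heavy-isotope PC3 cells (RPMI plus serum, grown to confluency) get fresh medium with test compound; light cells get DMSO. Incubated 4 h at 37 °C, 5% CO2, then PBS-washed and sonicated in PBS. Proteomes (2 mg/mL) labelled with FP-biotin (2.5 µM, 1 h) or ABC45 (5 µM, 1 h), then CuAAC to biotin-azide. Heavy and light combined, streptavidin-enriched, trypsin-digested on bead, analysed by LC-MS/MS; SILAC ratios; two independent experiments.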
# ABHD4 [1] = target: T2, ABHD4 (Homo sapiens, UniProt Q8TB40); test: Gel-based competitive ABPP; format: biochemical; conditions: combined transfected HEK293T lysate
# T2 sequence (Q8TB40 1-342): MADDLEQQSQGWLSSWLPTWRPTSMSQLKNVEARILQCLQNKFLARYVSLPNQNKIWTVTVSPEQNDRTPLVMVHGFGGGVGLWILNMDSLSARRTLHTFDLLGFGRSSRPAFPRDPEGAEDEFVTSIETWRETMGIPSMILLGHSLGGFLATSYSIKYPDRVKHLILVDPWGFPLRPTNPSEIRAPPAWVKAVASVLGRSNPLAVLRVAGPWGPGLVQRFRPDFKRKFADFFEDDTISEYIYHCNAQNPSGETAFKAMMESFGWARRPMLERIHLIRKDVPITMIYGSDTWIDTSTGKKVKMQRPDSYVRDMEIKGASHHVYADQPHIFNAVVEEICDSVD
# PPT1 [2] = target: T3, PPT1 (Homo sapiens, UniProt P50897); test: In situ competitive ABPP; format: cell-based; conditions: transfected HEK293T cells
# T3 sequence (P50897 28-306): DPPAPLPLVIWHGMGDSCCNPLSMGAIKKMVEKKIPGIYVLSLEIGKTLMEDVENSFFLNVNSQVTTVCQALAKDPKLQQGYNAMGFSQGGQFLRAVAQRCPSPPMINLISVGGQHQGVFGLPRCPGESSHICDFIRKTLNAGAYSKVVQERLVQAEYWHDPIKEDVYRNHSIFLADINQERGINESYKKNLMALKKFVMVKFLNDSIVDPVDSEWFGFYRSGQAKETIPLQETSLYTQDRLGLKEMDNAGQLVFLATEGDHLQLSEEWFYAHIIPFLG
# Outline: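 HEK293T cells transiently transfected with human PPT1 are grown to confluency in DMEM plus serum. Treated in fresh medium with test compound or DMSO, 4 h, 37 °C, 5% CO2. Washed, sonicated in PBS, and lysates labelled with the ABC45 click probe. Rhodamine-azide added by CuAAC; PNGaseF deglycosylation for the blockade test; SDS-PAGE and in-gel fluorescence.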
# ABHD4 [3] = target: T2, ABHD4; test: ABPP-SILAC, in situ treatment of PC3 cells; format: cell-based; conditions: 4 h, FP-biotin probe
# Outline: as §1
# PPT1 [4] = target: T3, PPT1; test: ABPP-SILAC with ABC45 probe, in situ treatment of PC3 cells; format: cell-based; conditions: 1 µM, 4 h, ABC45 probe (5 µM, 1 h)
# Outline: as §1
# serine hydrolases = test: ABPP-SILAC serine hydrolase selectivity profile in PC3 cells; format: cell-based, human; conditions: PC3 cells in situ, 1 or 0.1 µM, 4 h; ABHD6 and CPVL
# Outline: as §1
# ABHD4 [5] = target: T2, ABHD4; format: biochemical; conditions: in vitro, lysates from ABHD4-transfected HEK293T cells
# Cytotoxicity = format: cell-based; conditions: read-out: cell toxicity IC50
# endogenous PPT1 = target: T4, endogenous PPT1 (Homo sapiens, UniProt P50897); test: MU-6S-Palm-βD-Glc substrate assay after in situ treatment of PC3 cells; format: cell-based; conditions: 500 nM, 4 h
# T4 sequence (P50897 28-306): T3 sequence (P50897 28-306)
# Outline: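 PC3 cells (RPMI plus serum, confluent) treated in situ with test compound or DMSO for 4 h at 37 °C, 5% CO2, then washed and sonicated in PBS. Lysate PPT1 activity measured with MU-6S-Palm-βD-Glc: thioester hydrolysis, then sweet almond β-glucosidase releases 4-methylumbelliferone, read by fluorescence. Activity compared with DMSO controls; three independent experiments.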
# PPT1 [6] = target: T5, PPT1 (Mus musculus, UniProt O88531); test: In vivo gel-based ABPP of mouse tissues; conditions: C57BL6 mice, intraperitoneal, 4 h, central and peripheral tissues
# T5 sequence (O88531 28-306): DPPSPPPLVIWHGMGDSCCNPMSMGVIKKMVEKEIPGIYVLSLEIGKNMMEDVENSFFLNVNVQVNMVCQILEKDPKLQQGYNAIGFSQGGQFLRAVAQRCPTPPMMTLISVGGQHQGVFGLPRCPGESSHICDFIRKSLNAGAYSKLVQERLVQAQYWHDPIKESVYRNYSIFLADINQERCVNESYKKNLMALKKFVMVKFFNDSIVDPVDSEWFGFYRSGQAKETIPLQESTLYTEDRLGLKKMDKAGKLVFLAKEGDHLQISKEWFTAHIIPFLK
# Outline: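 C57Bl/6 mice dosed intraperitoneally across 1–40 mg/kg in saline/ethanol/emulphor 18:1:1 (v/v/v), or vehicle. After 4 h, isoflurane anaesthesia, cervical dislocation and tissue harvest. Tissue proteomes (1 mg/mL) labelled with ABC45 (1 µM, 60 min) and rhodamine-azide by CuAAC, PNGaseF-treated after labelling, resolved by SDS-PAGE and scanned for fluorescence.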
compound,measurement,setting,value
COc1ccc(N2CCN(C(=O)ON3C(=O)C4CN(Cc5ccc(Oc6ccccc6)cc5)CCN4C3=O)CC2)cc1 (centres unmarked) [ABC34],inhibition of ABHD3,ABHD3; 1 µM,~ 80%
same,preference for ABHD4 over ABHD3,ABHD4 [1],preferentially inhibited ABHD4 over ABHD3
same,blockade of ABC45 reactivity of recombinant human PPT1,"PPT1 [2]; 5 µM, 4 h",blocked
same,inhibition of ABHD4,ABHD4 [3]; 1 µM,completely inhibited
same,inhibition of PPT1,PPT1 [4],more than 90%
COc1ccc(N2CCN(C(=O)ON3C(=O)C4CN(CC5CCN(Cc6ccccc6)CC5)CCN4C3=O)CC2)cc1 (centres unmarked) [ABC44],cross-reactive serine hydrolase activities,serine hydrolases,two of the >40 quantified SH activities
same,effect on NAPE hydrolysis activity of ABHD4,ABHD4 [5],neither ABC44 (17) nor the LYPLA1/2 inhibitor JJH254 (7) altered
same,in situ inhibition of hPPT1,PPT1 [2]; 200 nM,complete inhibition
same,IC50,Cytotoxicity,> 50 µM
same,4-MU-6S-Palm-βD-Glc hydrolysis activity compared to DMSO-treated control cells,endogenous PPT1,substantial reductions
same,reduction in endogenous PPT1 activity,endogenous PPT1,90%
same,dose producing near-complete blockade of PPT1,PPT1 [6],1 to 5 mg/kg
O=C(ON1C(=O)C2CN(Cc3ccc(Oc4ccccc4)cc3)CCN2C1=O)N1CCC(c2ccccc2)CC1 (centres unmarked) [ABC47],inhibition of ABHD3,ABHD3; 0.5 µM,inhibit both ABHD3 and ABHD4
same,inhibition of ABHD4,ABHD4 [3]; 0.5 µM,inhibit both ABHD3 and ABHD4
